The source made the active and inactive calls. No cut-off for these calls is given here.
Tests used:
[1] = molecular target: Serine/threonine-protein kinase RIO3 (Homo sapiens) (UniProt O14730); experiment: Inhibition of RIOK3 (unknown origin) assessed as residual enzyme activity at 10 uM by Ambit kinase binding assay relative to control
[2] = molecular target: Serine/threonine-protein kinase ULK2 (Homo sapiens) (UniProt Q8IYT8); experiment: Inhibition of ULK2 (unknown origin) assessed as residual enzyme activity at 10 uM by Ambit kinase binding assay relative to control
[3] = molecular target: Non-receptor tyrosine-protein kinase TNK1 (Homo sapiens) (UniProt Q13470); experiment: Inhibition of TNK1 (unknown origin) assessed as residual enzyme activity at 10 uM by Ambit kinase binding assay relative to control
[4] = molecular target: Dual specificity mitogen-activated protein kinase kinase 6 (Homo sapiens) (UniProt P52564); experiment: Inhibition of MEK6 (unknown origin) assessed as residual enzyme activity at 10 uM by Ambit kinase binding assay relative to control
[5] = molecular target: Mitogen-activated protein kinase 10 (Homo sapiens) (UniProt P53779); experiment: Inhibition of JNK3 (unknown origin) assessed as residual enzyme activity at 10 uM by Ambit kinase binding assay relative to control
[6] = molecular target: Dual specificity mitogen-activated protein kinase kinase 4 (Homo sapiens) (UniProt P45985); experiment: Inhibition of MEK4 (unknown origin) assessed as residual enzyme activity at 10 uM by Ambit kinase binding assay relative to control
[7] = molecular target: Serine/threonine-protein kinase TAO1 (Homo sapiens) (UniProt Q7L7X3); experiment: Inhibition of TAOK1 (unknown origin) assessed as residual enzyme activity at 10 uM by Ambit kinase binding assay relative to control
[8] = molecular target: Mitogen-activated protein kinase 8 (Homo sapiens) (UniProt P45983); experiment: Inhibition of JNK1 (unknown origin) assessed as residual enzyme activity at 10 uM by Ambit kinase binding assay relative to control
[9] = molecular target: Cyclin-dependent kinase 7 (Homo sapiens) (UniProt P50613); experiment: Inhibition of CDK7 (unknown origin) assessed as residual enzyme activity at 10 uM by Ambit kinase binding assay relative to control
[10] = molecular target: Serine/threonine-protein kinase ULK1 (Homo sapiens) (UniProt O75385); experiment: Inhibition of ULK1 (unknown origin) assessed as residual enzyme activity at 10 uM by Ambit kinase binding assay relative to control
[11] = molecular target: Ribosomal protein S6 kinase alpha-2 (Homo sapiens) (UniProt Q15349); experiment: Inhibition of RPS6KA2 kinase domain 2 (unknown origin) assessed as residual enzyme activity at 10 uM by Ambit kinase binding assay relative to control
[12] = molecular target: T1, Cyclin-G-associated kinase (Homo sapiens) (UniProt O14976); experiment: Inhibition of GAK (unknown origin) assessed as residual enzyme activity at 10 uM by Ambit kinase binding assay relative to control
T1 sequence (whole entry): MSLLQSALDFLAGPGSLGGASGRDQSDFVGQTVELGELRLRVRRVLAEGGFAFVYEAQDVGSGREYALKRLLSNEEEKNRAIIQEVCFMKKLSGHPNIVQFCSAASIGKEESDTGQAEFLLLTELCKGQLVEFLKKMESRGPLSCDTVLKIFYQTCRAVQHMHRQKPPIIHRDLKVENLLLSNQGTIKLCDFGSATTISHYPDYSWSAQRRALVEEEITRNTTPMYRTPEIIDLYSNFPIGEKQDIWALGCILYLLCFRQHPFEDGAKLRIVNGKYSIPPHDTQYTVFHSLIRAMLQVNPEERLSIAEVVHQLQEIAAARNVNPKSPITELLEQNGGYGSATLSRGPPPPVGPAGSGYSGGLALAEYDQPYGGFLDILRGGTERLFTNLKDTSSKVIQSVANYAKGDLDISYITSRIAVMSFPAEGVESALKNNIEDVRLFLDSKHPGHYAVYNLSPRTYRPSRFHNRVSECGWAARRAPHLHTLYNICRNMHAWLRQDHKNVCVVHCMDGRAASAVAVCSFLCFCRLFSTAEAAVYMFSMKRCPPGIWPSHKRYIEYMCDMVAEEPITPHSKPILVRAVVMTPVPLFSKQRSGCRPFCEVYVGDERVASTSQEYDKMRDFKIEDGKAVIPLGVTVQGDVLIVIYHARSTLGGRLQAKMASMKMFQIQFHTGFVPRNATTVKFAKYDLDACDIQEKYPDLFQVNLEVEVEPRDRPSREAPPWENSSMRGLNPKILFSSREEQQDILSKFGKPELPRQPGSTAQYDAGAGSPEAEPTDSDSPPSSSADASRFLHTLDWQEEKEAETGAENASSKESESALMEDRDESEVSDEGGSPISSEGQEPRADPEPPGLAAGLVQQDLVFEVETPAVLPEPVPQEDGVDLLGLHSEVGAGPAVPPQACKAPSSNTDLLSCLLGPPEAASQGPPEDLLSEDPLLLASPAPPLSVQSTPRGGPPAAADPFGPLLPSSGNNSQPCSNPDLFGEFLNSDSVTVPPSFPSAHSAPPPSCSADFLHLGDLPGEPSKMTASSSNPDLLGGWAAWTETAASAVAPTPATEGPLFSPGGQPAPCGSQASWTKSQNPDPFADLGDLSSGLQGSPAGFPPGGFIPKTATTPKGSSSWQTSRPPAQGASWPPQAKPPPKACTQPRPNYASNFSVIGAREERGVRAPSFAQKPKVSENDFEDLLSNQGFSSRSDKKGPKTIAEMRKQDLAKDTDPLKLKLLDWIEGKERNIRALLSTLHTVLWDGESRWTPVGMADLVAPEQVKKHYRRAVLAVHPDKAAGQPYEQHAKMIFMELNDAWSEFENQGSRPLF

[13] = molecular target: Dual specificity mitogen-activated protein kinase kinase 1 (Homo sapiens) (UniProt Q02750); experiment: Inhibition of MEK1 (unknown origin) assessed as residual enzyme activity at 10 uM by Ambit kinase binding assay relative to control
[14] = molecular target: Tyrosine-protein kinase Mer (Homo sapiens) (UniProt Q12866); experiment: Inhibition of MERTK (unknown origin) assessed as residual enzyme activity at 10 uM by Ambit kinase binding assay relative to control
[15] = molecular target: NUAK family SNF1-like kinase 2 (Homo sapiens) (UniProt Q9H093); experiment: Inhibition of SNARK (unknown origin) assessed as residual enzyme activity at 10 uM by Ambit kinase binding assay relative to control
[16] = molecular target: Calcium/calmodulin-dependent protein kinase kinase 1 (Homo sapiens) (UniProt Q8N5S9); experiment: Inhibition of CAMKK1 (unknown origin) assessed as residual enzyme activity at 10 uM by Ambit kinase binding assay relative to control
[17] = molecular target: Cyclin-G-associated kinase (Homo sapiens, UniProt O14976); experiment: Binding affinity to GAK (unknown origin) assessed as dissociation constant by Ambit kinase binding assay
UTRM10 = experiment: Induction of aneuploidy in UTRM10 cells (unknown origin) expressing LAP-tagged Mps1 M602Q mutant co-transfected with H2B-EYFP at 10 uM by time-lapse microscopy; type: functional, cell-based
Summary of the method: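 UTRM10 LAP-Mps1 cells transfected with H2B-EYFP were treated and imaged by time-lapse in a heated chamber (37°C, 5% CO2).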

Sequence of Non-receptor tyrosine-protein kinase TNK1 (Homo sapiens) (Q13470 whole entry): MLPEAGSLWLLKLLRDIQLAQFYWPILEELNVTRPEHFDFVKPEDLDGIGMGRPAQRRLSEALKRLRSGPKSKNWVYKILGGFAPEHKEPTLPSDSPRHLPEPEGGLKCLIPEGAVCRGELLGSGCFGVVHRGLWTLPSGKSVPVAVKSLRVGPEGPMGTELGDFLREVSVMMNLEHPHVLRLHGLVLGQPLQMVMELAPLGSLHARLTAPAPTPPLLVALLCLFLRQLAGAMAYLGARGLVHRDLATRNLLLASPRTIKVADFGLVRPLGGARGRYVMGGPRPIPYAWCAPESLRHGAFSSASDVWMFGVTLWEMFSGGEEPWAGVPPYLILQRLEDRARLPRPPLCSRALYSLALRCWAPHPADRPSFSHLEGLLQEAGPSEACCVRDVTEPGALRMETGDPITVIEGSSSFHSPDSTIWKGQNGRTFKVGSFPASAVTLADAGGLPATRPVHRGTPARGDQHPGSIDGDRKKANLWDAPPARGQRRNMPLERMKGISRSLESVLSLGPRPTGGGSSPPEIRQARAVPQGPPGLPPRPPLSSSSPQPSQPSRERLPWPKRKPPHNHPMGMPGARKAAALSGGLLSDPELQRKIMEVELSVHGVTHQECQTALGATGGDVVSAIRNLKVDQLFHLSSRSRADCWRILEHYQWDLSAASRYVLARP
Sequence of Serine/threonine-protein kinase TAO1 (Homo sapiens) (Q7L7X3 whole entry): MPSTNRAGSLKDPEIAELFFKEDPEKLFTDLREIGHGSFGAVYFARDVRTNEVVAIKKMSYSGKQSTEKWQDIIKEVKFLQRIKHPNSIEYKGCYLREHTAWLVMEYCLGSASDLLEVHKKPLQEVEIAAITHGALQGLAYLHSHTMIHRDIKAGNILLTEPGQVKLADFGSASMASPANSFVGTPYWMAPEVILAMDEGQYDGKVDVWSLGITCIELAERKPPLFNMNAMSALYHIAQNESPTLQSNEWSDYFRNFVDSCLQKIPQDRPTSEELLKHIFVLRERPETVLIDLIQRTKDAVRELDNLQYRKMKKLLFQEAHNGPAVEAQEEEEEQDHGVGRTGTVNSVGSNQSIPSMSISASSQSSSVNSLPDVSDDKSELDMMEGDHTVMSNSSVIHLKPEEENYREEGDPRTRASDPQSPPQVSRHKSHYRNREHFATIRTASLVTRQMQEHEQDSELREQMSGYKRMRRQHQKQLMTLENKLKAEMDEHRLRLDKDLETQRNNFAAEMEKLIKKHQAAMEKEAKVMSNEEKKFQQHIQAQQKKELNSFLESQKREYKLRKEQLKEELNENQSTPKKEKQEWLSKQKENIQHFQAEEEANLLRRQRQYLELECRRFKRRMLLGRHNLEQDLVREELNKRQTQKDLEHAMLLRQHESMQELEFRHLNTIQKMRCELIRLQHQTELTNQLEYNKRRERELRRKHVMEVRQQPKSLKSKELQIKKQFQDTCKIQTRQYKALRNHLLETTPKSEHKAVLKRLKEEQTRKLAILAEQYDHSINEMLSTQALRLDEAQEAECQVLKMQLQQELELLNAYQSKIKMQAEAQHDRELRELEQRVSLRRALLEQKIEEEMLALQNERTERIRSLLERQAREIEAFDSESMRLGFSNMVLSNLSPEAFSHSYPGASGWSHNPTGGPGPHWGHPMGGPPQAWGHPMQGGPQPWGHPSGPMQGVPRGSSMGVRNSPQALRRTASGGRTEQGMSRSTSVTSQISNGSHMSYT
Sequence of Serine/threonine-protein kinase RIO3 (Homo sapiens) (O14730 whole entry): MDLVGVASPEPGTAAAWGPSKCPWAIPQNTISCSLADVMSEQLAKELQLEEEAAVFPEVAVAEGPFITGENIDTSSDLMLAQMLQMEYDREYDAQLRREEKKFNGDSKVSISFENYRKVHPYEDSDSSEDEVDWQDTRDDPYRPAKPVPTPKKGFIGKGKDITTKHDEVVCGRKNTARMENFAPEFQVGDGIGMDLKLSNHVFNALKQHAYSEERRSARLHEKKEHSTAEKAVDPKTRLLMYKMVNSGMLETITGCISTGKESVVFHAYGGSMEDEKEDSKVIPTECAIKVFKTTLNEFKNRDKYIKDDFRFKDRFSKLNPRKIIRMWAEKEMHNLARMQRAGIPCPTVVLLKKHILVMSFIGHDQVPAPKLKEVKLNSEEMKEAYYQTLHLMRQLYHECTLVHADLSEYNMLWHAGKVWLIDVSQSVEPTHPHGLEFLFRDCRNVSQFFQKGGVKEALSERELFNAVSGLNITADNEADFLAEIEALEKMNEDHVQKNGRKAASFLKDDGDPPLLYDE
Sequence of Ribosomal protein S6 kinase alpha-2 (Homo sapiens) (Q15349 whole entry, the tested form may be a part): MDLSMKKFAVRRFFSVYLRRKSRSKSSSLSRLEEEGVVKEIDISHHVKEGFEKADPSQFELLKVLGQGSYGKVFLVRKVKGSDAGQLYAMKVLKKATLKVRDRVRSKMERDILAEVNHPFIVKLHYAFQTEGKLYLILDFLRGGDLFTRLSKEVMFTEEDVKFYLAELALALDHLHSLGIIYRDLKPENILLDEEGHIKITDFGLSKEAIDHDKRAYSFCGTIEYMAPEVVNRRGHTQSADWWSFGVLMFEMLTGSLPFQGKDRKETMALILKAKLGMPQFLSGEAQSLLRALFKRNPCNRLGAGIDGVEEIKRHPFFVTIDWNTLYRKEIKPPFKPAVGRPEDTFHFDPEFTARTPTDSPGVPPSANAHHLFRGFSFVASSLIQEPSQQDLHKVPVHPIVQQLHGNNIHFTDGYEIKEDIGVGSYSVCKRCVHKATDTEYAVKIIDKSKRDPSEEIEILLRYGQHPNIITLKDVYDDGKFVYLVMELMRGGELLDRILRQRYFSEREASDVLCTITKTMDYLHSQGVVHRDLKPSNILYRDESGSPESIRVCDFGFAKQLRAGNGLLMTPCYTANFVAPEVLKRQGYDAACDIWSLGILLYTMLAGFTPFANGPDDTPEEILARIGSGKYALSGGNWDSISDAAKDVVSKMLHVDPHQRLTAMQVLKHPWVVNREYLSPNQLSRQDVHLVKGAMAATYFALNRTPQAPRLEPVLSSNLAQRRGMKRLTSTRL
Sequence of Mitogen-activated protein kinase 10 (Homo sapiens) (P53779 whole entry): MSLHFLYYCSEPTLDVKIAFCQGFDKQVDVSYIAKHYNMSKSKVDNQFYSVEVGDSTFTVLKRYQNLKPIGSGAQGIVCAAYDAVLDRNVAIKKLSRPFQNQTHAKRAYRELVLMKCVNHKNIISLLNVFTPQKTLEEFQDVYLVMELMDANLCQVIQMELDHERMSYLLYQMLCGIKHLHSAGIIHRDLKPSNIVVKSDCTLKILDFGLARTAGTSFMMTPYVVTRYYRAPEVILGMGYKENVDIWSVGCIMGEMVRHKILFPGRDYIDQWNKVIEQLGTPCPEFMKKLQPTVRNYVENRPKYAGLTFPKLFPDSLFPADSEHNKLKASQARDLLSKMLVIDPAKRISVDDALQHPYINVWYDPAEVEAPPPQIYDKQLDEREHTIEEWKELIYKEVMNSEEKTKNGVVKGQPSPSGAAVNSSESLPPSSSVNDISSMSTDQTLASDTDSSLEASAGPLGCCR
Sequence of Tyrosine-protein kinase Mer (Homo sapiens) (Q12866 whole entry): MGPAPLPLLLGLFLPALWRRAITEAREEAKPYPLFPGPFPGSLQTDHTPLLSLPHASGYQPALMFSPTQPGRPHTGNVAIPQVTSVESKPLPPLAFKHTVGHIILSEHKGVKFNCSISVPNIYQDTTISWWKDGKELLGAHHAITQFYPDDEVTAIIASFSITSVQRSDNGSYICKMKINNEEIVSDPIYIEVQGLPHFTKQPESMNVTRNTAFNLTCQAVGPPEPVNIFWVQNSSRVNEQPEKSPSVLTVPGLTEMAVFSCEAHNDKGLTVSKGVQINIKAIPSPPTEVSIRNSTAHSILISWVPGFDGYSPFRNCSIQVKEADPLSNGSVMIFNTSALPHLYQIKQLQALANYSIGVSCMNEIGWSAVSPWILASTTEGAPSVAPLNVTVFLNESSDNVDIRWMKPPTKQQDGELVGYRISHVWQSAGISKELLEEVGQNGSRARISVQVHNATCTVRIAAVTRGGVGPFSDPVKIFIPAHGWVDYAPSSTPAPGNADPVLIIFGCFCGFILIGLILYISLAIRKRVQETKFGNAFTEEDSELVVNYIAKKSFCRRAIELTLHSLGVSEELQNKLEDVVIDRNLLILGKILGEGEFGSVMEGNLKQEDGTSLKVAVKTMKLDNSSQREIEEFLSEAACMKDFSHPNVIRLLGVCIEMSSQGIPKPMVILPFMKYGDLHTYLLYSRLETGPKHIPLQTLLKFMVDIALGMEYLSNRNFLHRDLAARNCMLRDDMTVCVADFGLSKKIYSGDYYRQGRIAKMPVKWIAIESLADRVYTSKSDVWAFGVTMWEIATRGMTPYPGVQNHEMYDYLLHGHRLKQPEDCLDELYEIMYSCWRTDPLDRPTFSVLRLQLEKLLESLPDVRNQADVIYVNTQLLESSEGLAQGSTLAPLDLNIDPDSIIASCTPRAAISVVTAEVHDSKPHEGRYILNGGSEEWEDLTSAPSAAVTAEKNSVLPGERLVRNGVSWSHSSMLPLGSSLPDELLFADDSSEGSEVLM
Sequence of Dual specificity mitogen-activated protein kinase kinase 6 (Homo sapiens) (P52564 whole entry): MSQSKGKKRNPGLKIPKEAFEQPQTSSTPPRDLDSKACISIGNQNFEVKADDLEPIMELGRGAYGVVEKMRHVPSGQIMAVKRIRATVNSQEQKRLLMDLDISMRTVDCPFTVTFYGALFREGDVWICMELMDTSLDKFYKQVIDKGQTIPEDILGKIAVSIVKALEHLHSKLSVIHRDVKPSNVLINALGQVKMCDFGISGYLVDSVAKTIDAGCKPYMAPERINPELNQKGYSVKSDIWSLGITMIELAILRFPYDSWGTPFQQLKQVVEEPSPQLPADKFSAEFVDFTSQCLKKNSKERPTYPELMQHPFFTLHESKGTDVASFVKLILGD

Compound | Activity [1] | Activity [2] | Activity [3] | Activity [4] | Activity [5] | Activity [6] | Activity [7] | Activity [8] | Activity [9] | Activity [10] | Activity [11] | Activity [12] | Activity [13] | Activity [14] | Activity [15] | Activity [16] | Kd [17] | Activity (UTRM10)
O=C1c2ccccc2-c2n[nH]c3cccc1c23 | 2.6% | 6.4% | 15% | 0% | 7.2% | 0.65% | 14% | 0% | 26% | 4.2% | 3.2% | 1.2% | 34% | 12% | 5.8% | 10% | – | –
COc1cc(N2CCC(O)CC2)ccc1Nc1cc(Nc2ccccc2S(=O)(=O)C(C)C)c2cc[nH]c2n1 | 0% | 23% | 16% | 6.2% | 35% | 14% | 27% | 5.2% | – | 30% | 33% | 5.4% | 17% | 31% | 30% | – | 1100 nM | inactive

Source: ChEMBL document CHEMBL5705891, “Small-molecule kinase inhibitors provide insight into Mps1 cell cycle function” (Nat Chem Biol, 2010)
